20 compounds from ChEMBL document CHEMBL3108751, “Isomannide-based peptidomimetics as inhibitors for human tissue kallikreins 5 and 7” (ACS Med Chem Lett, 2014) can be followed below.

Calls of active or inactive are those of the source. The calls are words filed in the database; no cut-off is given here. Bounds are passed on as bounds.

Experiment [1] is filed under the species Homo sapiens. The experiment in a line: Selectivity ratio of IC50 for human recombinant KLK7 to IC50 for human recombinant KLK5.
The target of experiment [2] is Kallikrein-6 (Homo sapiens) (UniProt Q92876). As to the kind of experiment: Inhibition of human KLK6 at 1 to 500 uM after 5 mins by spectrophotometry.
In experiment [3] the target is Kallikrein-1 (Homo sapiens) (UniProt P06870). As to the kind of experiment: Inhibition of human KLK1 at 1 to 500 uM after 5 mins by spectrophotometry.
Experiment [4] concerns the target T1, Kallikrein-7 (Homo sapiens, UniProt P49862). The experiment in a line: Inhibition of human recombinant KLK7 expressed in baculovirus-infected insect cell system using Abz-KLYSSKQ-Eddnp as substrate incubated for 5 mins prior to substrate addition by FRET assay.
The target of experiment [5] is T1, Kallikrein-7. As to the kind of experiment: Competitive inhibition of human recombinant KLK7 expressed in baculovirus-infected insect cell system using Abz-KLYSSKQ-Eddnp as substrate incubated for 5 mins prior to substrate addition by Lineweaver-Burk plot analysis. In a few lines:
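Mechanism was assessed from rates measured without inhibitor and at three inhibitor concentrations. Lineweaver–Burk plots were used to assign the inhibition type and derive Ki.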

The target of experiment [6] is T2, Kallikrein-5 (Homo sapiens, UniProt Q9Y337).
T2 sequence (Q9Y337 whole entry): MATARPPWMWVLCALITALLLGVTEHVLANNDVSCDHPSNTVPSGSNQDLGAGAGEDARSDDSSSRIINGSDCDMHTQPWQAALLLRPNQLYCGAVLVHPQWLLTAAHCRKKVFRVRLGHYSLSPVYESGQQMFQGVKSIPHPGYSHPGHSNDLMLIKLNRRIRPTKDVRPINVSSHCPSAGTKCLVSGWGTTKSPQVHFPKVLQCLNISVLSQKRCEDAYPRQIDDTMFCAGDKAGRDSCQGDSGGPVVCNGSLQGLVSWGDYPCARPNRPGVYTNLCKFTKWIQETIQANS
As to the kind of experiment: Competitive inhibition of human recombinant KLK5 expressed in baculovirus-infected insect cell system using Abz-KLRSSKQ-Eddnp as substrate incubated for 5 mins prior to substrate addition by Lineweaver-Burk plot analysis. In a few lines:
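FRET substrate Abz-KLRSSKQ-EDDnp hydrolysed by KLK5, with no inhibitor and with 0.5, 1.0 and 2.0 μM inhibitor. Lineweaver–Burk plots were fitted by linear regression. Ki was taken from a secondary plot of Km/Vmax against inhibitor concentration.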

For experiment [7], the target named is T2, Kallikrein-5. As to the kind of experiment: Inhibition of human recombinant KLK5 expressed in baculovirus-infected insect cell system using Abz-KLRSSKQ-Eddnp as substrate incubated for 5 mins prior to substrate addition by FRET assay.
Experiment [8] is filed under the species Homo sapiens. The experiment in a line: Selectivity ratio of IC50 for human recombinant KLK5 to IC50 for human recombinant KLK7.

T1 sequence (P49862 whole entry): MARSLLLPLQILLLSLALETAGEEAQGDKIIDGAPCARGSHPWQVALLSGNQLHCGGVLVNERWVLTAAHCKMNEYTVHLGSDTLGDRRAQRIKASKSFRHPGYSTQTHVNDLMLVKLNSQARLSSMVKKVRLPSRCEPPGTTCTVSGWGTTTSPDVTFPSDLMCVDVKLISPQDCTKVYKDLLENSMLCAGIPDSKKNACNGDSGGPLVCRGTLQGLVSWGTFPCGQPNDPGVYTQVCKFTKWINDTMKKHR
Chain of Kallikrein-1 (Homo sapiens) (P06870 25-262 limits assumed): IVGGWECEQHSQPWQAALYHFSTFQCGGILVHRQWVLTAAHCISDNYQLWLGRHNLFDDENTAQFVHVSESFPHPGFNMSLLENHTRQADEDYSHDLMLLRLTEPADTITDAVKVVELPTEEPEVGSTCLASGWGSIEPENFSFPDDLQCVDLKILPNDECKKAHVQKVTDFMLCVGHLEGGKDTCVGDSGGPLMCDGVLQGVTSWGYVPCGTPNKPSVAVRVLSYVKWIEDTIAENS

With `O=C(OC1CO[C@H]2[C@@H]1OC[C@H]2OCc1ccccc1)[C@H](Cc1ccccc1)NC(=O)[C@@H]1CCCN1C(=O)OCc1ccccc1` (single isomer, unassigned), in the experiment listed under Homo sapiens [1], the Ratio IC50 amounted to 5. Further, the inhibition entry in experiment [2] and in experiment [3] was “inactive” throughout. In addition, the concentration for half-maximal inhibition (IC50) on Kallikrein-7 [4] came to 19.6 µM; on Kallikrein-5 [7] it was 3.9 µM. In addition, the Ki at Kallikrein-7 [5] came to 2.8 µM; at Kallikrein-5 [6], 0.4 µM.

Consider `O=C(N[C@H]1CO[C@H]2[C@@H]1OC[C@H]2OCc1ccccc1)[C@H]1CCCN1C(=O)OCc1ccccc1`, for which the inhibition entry in experiment [2] and in experiment [3] was “inactive” throughout. The values for the IC50 at Kallikrein-7 [4] and at Kallikrein-5 [7] were 23.6 µM and 321 µM, respectively. On Kallikrein-7 [5], the Ki was determined as 15.1 µM.

`CC(C)[C@@H](NC(=O)OC(C)(C)C)C(=O)N[C@H]1CO[C@H]2[C@@H]1OC[C@H]2OCc1ccccc1`: the inhibition result in experiment [2] and in experiment [3] was “inactive” in each case. Moreover, the IC50 on Kallikrein-7 [4] was more than 1000 µM; at Kallikrein-5 [7], 480 µM.

On to `O=C(N[C@H]1CO[C@H]2[C@@H]1OC[C@H]2OCc1ccccc1)/C(=C/c1cccs1)NC(=O)c1ccccc1` (stereo in doubt), for which the figures for the 50% inhibitory concentration (IC50) at Kallikrein-7 [4] and on Kallikrein-5 [7] were 13.3 µM and 99.2 µM, respectively. Moreover, the Ki on Kallikrein-7 [5] is 1.8 µM; at Kallikrein-5 [6] it was 70.7 µM.

For the compound `CC(C)[C@@H](NC(=O)OC(C)(C)C)C(=O)O[C@@H]1CO[C@H]2[C@@H]1OC[C@H]2OCc1ccccc1`, the inhibition result in experiment [2] and in experiment [3] was “inactive” throughout. For the same compound, the IC50 turned out to be 239 µM on Kallikrein-7 [4] and 223 µM on Kallikrein-5 [7].

Take `CC(C)(C)OC(=O)N[C@H](COCc1ccccc1)C(=O)N[C@H]1CO[C@H]2[C@@H]1OC[C@H]2OCc1ccccc1`: the inhibition entry in experiment [2] and in experiment [3] was “inactive” each time. The 50% inhibitory concentration (IC50) amounted to 84.5 µM at Kallikrein-7 [4] and 53.9 µM at Kallikrein-5 [7].

As to `CC(C)(C)OC(=O)N[C@@H](CCCCNC(=O)OCc1ccccc1)C(=O)O[C@@H]1CO[C@H]2[C@@H]1OC[C@H]2OCc1ccccc1`, the inhibition result in experiment [2] and in experiment [3] was “inactive” throughout. The 50% inhibitory concentration (IC50) is 13.7 µM on Kallikrein-7 [4] and 9 µM on Kallikrein-5 [7]. Also, the Ki came to 1.4 µM at Kallikrein-7 [5] and 0.7 µM on Kallikrein-5 [6].

For the compound `CC(C)(C)OC(=O)N[C@@H](CCCCNC(=O)OCc1ccccc1)C(=O)N[C@H]1CO[C@H]2[C@@H]1OC[C@H]2OCc1ccccc1`, the inhibition result in experiment [2] and in experiment [3] was “inactive” throughout. Further, the IC50 came to 23.6 µM at Kallikrein-7 [4] and 13.3 µM on Kallikrein-5 [7]. In addition, the Ki was 2.9 µM on Kallikrein-7 [5] and 2.4 µM on Kallikrein-5 [6].

Turning to `CC(C)(C)OC(=O)N1CCC[C@H]1C(=O)O[C@@H]1CO[C@H]2[C@@H]1OC[C@H]2OCc1ccccc1`, the Ratio IC50 in the experiment filed under Homo sapiens [8] was 21.3. For the same compound, the inhibition entry in experiment [2] and in experiment [3] was “inactive” each time. Further, the IC50 on Kallikrein-7 [4] is 24.4 µM; on Kallikrein-5 [7], 521 µM. In addition, the Ki at Kallikrein-7 [5] is 15.6 µM.

Consider `CC(C)(C)OC(=O)N[C@H](Cc1c[nH]c2ccccc12)C(=O)O[C@@H]1CO[C@H]2[C@@H]1OC[C@H]2OCc1ccccc1`, for which the Ratio IC50 in the experiment filed under Homo sapiens [8] stood at 6. Moreover, the inhibition result in experiment [2] and in experiment [3] was “inactive” each time. For the same compound, the IC50 at Kallikrein-7 [4] turned out to be 59.2 µM; at Kallikrein-5 [7] it was 377 µM.

As for `CSCC[C@H](NC(=O)OC(C)(C)C)C(=O)O[C@@H]1CO[C@H]2[C@@H]1OC[C@H]2OCc1ccccc1`, the inhibition entry in experiment [2] and in experiment [3] was “inactive” each time. In addition, the values for the half-maximal inhibitory concentration (IC50) at Kallikrein-7 [4] and on Kallikrein-5 [7] were 28.7 µM and 357 µM, respectively. The Ki at Kallikrein-7 [5] was determined as 18.4 µM.

`O=C(N[C@H]1CO[C@H]2[C@@H]1OC[C@H]2OCc1ccccc1)[C@H](Cc1ccccc1)NC(=O)[C@@H]1CCCN1C(=O)OCc1ccccc1`: the inhibition entry in experiment [2] and in experiment [3] was “inactive” throughout. The concentration for half-maximal inhibition (IC50) at Kallikrein-7 [4] worked out at 249 µM; on Kallikrein-5 [7] it was 157 µM.

Consider `CSCC[C@H](NC(=O)OC(C)(C)C)C(=O)N[C@H]1CO[C@H]2[C@@H]1OC[C@H]2OCc1ccccc1`, for which the inhibition entry in experiment [2] and in experiment [3] was “inactive” in each case. In addition, the results for the IC50 on Kallikrein-7 [4] and on Kallikrein-5 [7] were 457 µM and 37 µM, respectively. Also, at Kallikrein-5 [6], the Ki stood at 26.6 µM.

For the compound `CC(C)(C)OC(=O)N[C@H](CCCN/C(=N\C(=O)OCc1ccccc1)NC(=O)OCc1ccccc1)C(=O)N[C@H]1CO[C@H]2[C@@H]1OC[C@H]2OCc1ccccc1`, the inhibition entry in experiment [2] and in experiment [3] was “inactive” in each case. Besides, the IC50 on Kallikrein-7 [4] amounted to 16.9 µM; at Kallikrein-5 [7] it was 11.8 µM. In addition, the figures for the inhibition constant Ki at Kallikrein-7 [5] and at Kallikrein-5 [6] were 2.4 µM and 1.7 µM, respectively.

As to `CC(C)(C)OC(=O)N[C@@H](CC(=O)OCc1ccccc1)C(=O)O[C@@H]1CO[C@H]2[C@@H]1OC[C@H]2OCc1ccccc1`, the inhibition entry in experiment [2] and in experiment [3] was “inactive” throughout. Moreover, the IC50 was found to be 10.2 µM on Kallikrein-7 [4] and 4.7 µM at Kallikrein-5 [7]. In addition, the Ki stood at 1.3 µM at Kallikrein-7 [5] and 0.6 µM on Kallikrein-5 [6].

In the case of `CC(C)(C)OC(=O)N[C@H](Cc1c[nH]c2ccccc12)C(=O)N[C@H]1CO[C@H]2[C@@H]1OC[C@H]2OCc1ccccc1`, the inhibition result in experiment [2] and in experiment [3] was “inactive” throughout. The IC50 at Kallikrein-7 [4] was determined as 418 µM; on Kallikrein-5 [7], 39.2 µM. The Ki at Kallikrein-5 [6] stood at 28.2 µM.

On to `O=C(O[C@@H]1CO[C@H]2[C@@H]1OC[C@H]2OCc1ccccc1)[C@H]1CCCN1C(=O)OCc1ccccc1`, for which, in the experiment listed under Homo sapiens [1], the Ratio IC50 turned out to be 4. Moreover, the inhibition result in experiment [2] and in experiment [3] was “inactive” each time. Besides, the results for the IC50 on Kallikrein-7 [4] and at Kallikrein-5 [7] were 16.6 µM and 3.7 µM, respectively. Besides, the Ki on Kallikrein-7 [5] worked out at 1.9 µM; on Kallikrein-5 [6], 0.3 µM.

For `Cc1ccc(S(=O)(=O)n2cnc(C[C@H](NC(=O)OC(C)(C)C)C(=O)N[C@H]3CO[C@H]4[C@@H]3OC[C@H]4OCc3ccccc3)c2)cc1`, the Ratio IC50 in the experiment listed under Homo sapiens [8] stood at 6. For the same compound, the inhibition result in experiment [2] and in experiment [3] was “inactive” throughout. Also, the IC50 came out at 27.8 µM at Kallikrein-7 [4] and 157 µM at Kallikrein-5 [7]. Also, the Ki at Kallikrein-7 [5] turned out to be 4.4 µM.

With `CC(C)[C@H](NC(=O)OCc1ccccc1)C(=O)N[C@H](Cc1ccccc1)C(=O)N[C@H]1CO[C@H]2[C@@H]1OC[C@H]2OCc1ccccc1`, the inhibition result in experiment [2] and in experiment [3] was “inactive” each time. In addition, the 50% inhibitory concentration (IC50) on Kallikrein-7 [4] stood at 56.6 µM; on Kallikrein-5 [7], 21.7 µM. In addition, the Ki on Kallikrein-7 [5] is 3.8 µM; at Kallikrein-5 [6], 3.4 µM.

In the case of `CC(C)(C)OC(=O)N[C@H](COCc1ccccc1)C(=O)O[C@@H]1CO[C@H]2[C@@H]1OC[C@H]2OCc1ccccc1`, the inhibition result in experiment [2] and in experiment [3] was “inactive” in each case. Besides, the IC50 amounted to 16 µM at Kallikrein-7 [4] and 15.5 µM on Kallikrein-5 [7]. Also, the Ki was determined as 2.3 µM on Kallikrein-7 [5] and 2.4 µM on Kallikrein-5 [6].

As a reminder, the IC50 is the midpoint of a concentration-inhibition curve. For orientation: Ki means the equilibrium dissociation constant of an inhibitor or competing ligand from its target.
